Hits are enriched below; roughly 1.1% of the tested compounds scored in any of these assays.
CDK5 p35 inh – inhibitors of human CDK5/p35 kinase | Q00535+Q15078 | Recombinant CDK5/p35, ADP-Glo luminescence, 60 min | inhibition, % at 10 µM | 330,000 compounds, 0.01% hits;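 active means highest replicate inhibition of at least 50% and at least 75% of replicates reaching 50%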;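 further: plate controls were DMSO neutral control for no effect and GW8510 at 10 µM for full effect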
Target sequence (Q00535 whole entry, looked up): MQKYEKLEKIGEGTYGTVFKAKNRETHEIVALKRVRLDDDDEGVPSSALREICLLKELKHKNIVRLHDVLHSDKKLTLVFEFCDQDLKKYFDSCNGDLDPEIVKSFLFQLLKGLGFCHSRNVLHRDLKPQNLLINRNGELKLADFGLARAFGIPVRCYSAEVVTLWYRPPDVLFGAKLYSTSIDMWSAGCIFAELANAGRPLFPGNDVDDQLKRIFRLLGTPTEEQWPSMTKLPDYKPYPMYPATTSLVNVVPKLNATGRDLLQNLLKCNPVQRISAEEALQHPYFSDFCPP
Target sequence (Q15078 whole entry, looked up): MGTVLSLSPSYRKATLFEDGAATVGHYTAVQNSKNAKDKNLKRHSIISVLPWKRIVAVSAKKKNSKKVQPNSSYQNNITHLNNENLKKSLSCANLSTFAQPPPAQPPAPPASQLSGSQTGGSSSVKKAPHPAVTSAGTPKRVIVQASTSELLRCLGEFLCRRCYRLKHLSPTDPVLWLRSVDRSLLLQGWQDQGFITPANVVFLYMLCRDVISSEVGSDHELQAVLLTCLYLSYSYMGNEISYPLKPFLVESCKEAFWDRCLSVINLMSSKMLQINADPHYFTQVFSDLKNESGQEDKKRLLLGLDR
SR-BI DiI inh – inhibitors of mouse SR-BI mediated HDL lipid uptake. ldlA[mSR-BI] CHO cells, DiI-HDL uptake fluorescence, 3 h. inhibition, % at 12.5 µM. 320,000 compounds, 0.96% hits;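 active means mean replicate inhibition of at least 70% and a set share of replicates each scoring 70 or more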;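 further: 0% = median of neutral control wells and 100% = median of positive control wells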
GSK3 alpha inh – blocks human GSK-3 alpha kinase; P49840; ADP-Glo luminescence, 60 min; inhibition, % at 10 µM; 320,000 compounds, 0.1% hits;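 active means more than half of replicates show inhibition above 20%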;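 further: GST-tagged GSK-3 alpha with peptide substrate and 25 µM ATP; 0% = DMSO neutral wells and 100% = GW8510 positive control wells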
SR-BI uptake up – enhances SR-BI lipid uptake from DiI-HDL | CHO ldlA[mSR-BI] cells, DiI-HDL uptake fluorescence, 3 h; 100 = double the neutral-control signal | activation, % at 12.5 µM | 320,000 compounds, 0.096% hits;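 active means mean replicate activation of at least 60% and every replicate at or above 60%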;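 further: 0% = median plate neutral-control signal and 100% = twice that signal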
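Test system: SR-BI-overexpressing, LDLR-lacking CHO cells; Also added: labelled HDL, 10 µg/mL; Measured by: bottom-read cell fluorescence after medium removal, ex 550/em 595 nm; Timing: 3 h uptake period with compound, 37 °C; Buffer or medium: F12, 0.5% BSA, 25 mM HEPES; Doses: single compound concentration, delivered by pin transfer.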
GSK3B inh – inhibitors of human GSK3beta kinase | P49841 | activity score (negative = inhibition), % at 10 µM | GST-GSK3beta kinase, ADP-Glo luminescence, 60 min; active compounds read low | 300,000 compounds, 0.038% hits;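 active means more than half of replicate wells score below -50%, meaning over 50% inhibition versus plate controls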;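 further: 0% = median DMSO wells and -100% = median GW8510 positive control wells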
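Test system: GST-tagged human GSK3beta kinase, cell-free; evaluation: activity score scaled between in-plate DMSO and GW8510 controls; measured by: ADP-Glo luminescence; incubation: 60 min reaction, RT; benchmarks: DMSO and 20 µM GW8510; reagent: peptide substrate plus 25 µM ATP (final); medium: Tris/MgCl2 kinase buffer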
* = called active by the depositor; ? = inconclusive; nt = not tested or not shown.

SMILES	CDK5 p35 inh	SR-BI DiI inh	GSK3 alpha inh	SR-BI uptake up	GSK3B inh
COc1ccc([N+](=O)[O-])cc1NC(=O)c1ccc(-n2nc(C)cc2C)cc1	2	90*	-3	-90	-1
O=C(Nc1cccc(S(=O)(=O)N2CCOCC2)c1)c1ccc2ccccc2n1	-1	nt	-1	nt	3
CC1=NN(c2nc(-c3ccc(C)cc3)cs2)C(=O)C1N=Nc1ccc2ccccc2c1 (configuration not stated)	1	8	nt	-8	-2
CC(C)COc1cccc(-c2cc(C(=O)N/N=C/c3ccncc3)c3ccccc3n2)c1	-2	79*	nt	-79	-3
COc1cccc(C(=O)N2N=C(c3ccccn3)CC2(O)C(F)(F)F)c1 (configuration not stated)	-1	-240	1	241*	1
CCOc1ccc(/C=C/C(=O)N(CC)CC(=O)Nc2ccc3c(c2)OCCO3)cc1OC	-3	?	0	-71	2
CCOC(=O)c1c(NC(=O)CCNCc2ccco2)sc2c1CCC2	nt	nt	-1	nt	-3
O=C(COC(=O)c1cc([N+](=O)[O-])ccc1N1CCOCC1)c1ccc(OC(F)F)cc1OC(F)F	2	76*	-1	-76	4
COc1ccc(NC(=O)c2ccc(Cl)nc2)cc1S(=O)(=O)N1CCCCC1	1	75*	-1	-75	3
Cc1ccc(S(=O)(=O)N2CCN(C(=O)C3CCCC3)CC2)cc1C	0	-33	-4	33	-4
COC(=O)NNC(=O)C12CC3CC(CC(C3)C1)C2	0	-18	-1	18	-1
CCOc1ccc(CCNC(=O)c2ccc(=O)[nH]c2)cc1OCC	1	30	0	-30	0
C=CCCC(=O)Nc1nc(C)c(-c2csc(Nc3cc(Cl)ccc3OC)n2)s1	0	87*	-5	-87	2
Cn1nc(-c2ccccc2F)c2cc(C(=O)Nc3ccc4c(c3)OCCO4)sc21	1	60	nt	-60	3
COc1cc(/C=N/NC(=O)c2cnn3c(C)cc(-c4ccccc4)nc23)ccc1O	0	77*	3	-77	0
O=C1CCCC(O)=C1C=NCc1ccccc1	0	-14	-2	14	-7
CC(C)(C)OC(=O)N(CCc1ccccc1)Cc1cccc(OCc2cccc(NC(=O)C3CC3)c2)c1	-2	-12	nt	12	nt
COc1ccc(C(=O)N/N=C/c2ccccc2OC(=O)c2ccccc2)cc1	-1	27	-2	-27	-1
O=Nc1c2ccc[nH]c-2c2ccc([N+](=O)[O-])cc12	-1	-26	7	26	2
Cc1nn(-c2ccccc2)c(C)c1/C=N\N1CCN(c2ccc(Cl)cc2)CC1	-1	80*	0	-80	3
Nc1c(C2CCCCC2)c(=O)on1C(=O)c1ccccc1	-2	8	nt	-8	nt
Cc1c(NC(=O)C(C)N2C(=O)NC3(CCC(C)CC3)C2=O)c(=O)n(-c2ccccc2)n1C (configuration not stated)	-2	-30	-2	30	-3
COc1cc2c(cc1NC(=O)C(Cl)Cl)-c1ccc(NC(=O)C(Cl)Cl)cc1C2	-1	83*	nt	-83	nt
COc1cc(OC)c(C(=O)Nc2cc(Cl)ccc2-n2cncn2)cc1OC	-2	81*	-1	-81	2
C=Cc1cccc(NC(=O)c2ccc(NC(=O)c3ccco3)cc2)c1	1	92*	-1	-92	3
SMILES	CDK5 p35 inh	SR-BI DiI inh	GSK3 alpha inh	SR-BI uptake up	GSK3B inh
CC(=O)N/N=C(\C)CC(=O)Nc1cccc(C(F)(F)F)c1	2	-22	-1	22	1
Cc1noc(C)c1CSCC(=O)Nc1ccccc1N1CCCCC1	2	11	-2	-11	-4
COc1ccc(NC(=O)c2cc(-c3ccccc3)nc3c2c(C)nn3-c2ccccc2)c(OC)c1	0	88*	0	-88	-3
COc1ccc(S(=O)(=O)N2CCCOC2CNC(=O)C(=O)NCCCN2CCOCC2)cc1C (configuration not stated)	1	-3	-1	3	-1
O=C(CSC(=S)N1CCCC1)N1CCN(S(=O)(=O)c2ccccc2F)CC1	1	1	0	-1	-2
Cc1cc(NC(=O)/C=C/c2ccccc2Cl)n(-c2nc3ccccc3[nH]2)n1	1	96*	-5	-96	1
O=C(O)c1ccccc1S(=O)(=O)CC(=O)N1CCCCC1	-2	nt	-1	nt	0
O=C(COc1ccccc1[N+](=O)[O-])N/N=C/c1ccc(O)cc1	0	27	nt	-27	-51*
COc1cccc(-c2nc(CS(=O)(=O)CC(=O)N3CCN(C)CC3)c(C)o2)c1	-2	-24	1	24	5
CCCCc1c(O)nc(SCC(=O)O)[nH]c1=O	0	-24	-4	24	4
CC(C)C(=O)NC(NC(=S)Nc1cccc2cccnc12)C(Cl)(Cl)Cl (configuration not stated)	1	74*	-1	-74	1
CCOc1ccc(OCCC(=O)OCC(=O)N(CC)c2c(N)n(Cc3ccccc3)c(=O)[nH]c2=O)cc1	1	-2	nt	2	nt
CCN(CC)S(=O)(=O)c1cc(NC(=O)c2ccc(Br)s2)ccc1C	0	75*	-4	-75	3
CCSc1nnc(SCC(=O)Nc2cc(C)on2)s1	2	-33	-2	33	nt
COc1cc(OC)cc(-c2c(-c3ccc(F)cc3)c3cc(-c4ccc5[nH]ccc5c4)ccc3n2C)c1	-3	88*	1	-88	nt
CCCNC(=O)[C@H](C)NC(=O)c1ccc(Br)cc1	-1	15	-2	-15	-1
O=C(/C=C/NNC(=O)c1ccccc1O)c1ccccc1	0	114*	-1	-114	2
COc1ccc(-c2cc(C(=O)Nc3nc4ccccc4s3)c3ccccc3n2)cc1OC	-1	75*	-2	-75	3
O=C(CN(c1cccc(Cl)c1)S(=O)(=O)c1ccc(Cl)cc1)NCc1ccccn1	0	83*	1	-83	5
Cc1ccccc1NS(=O)(=O)c1cc(C(=O)Nc2cccc(N(C)S(C)(=O)=O)c2)ccc1C	-2	71*	-1	-71	-5
CCCCN(CCCC)CCNC(=O)c1cn(CC)c2ccc(S(=O)(=O)N3CCCC3)cc2c1=O	1	-8	0	8	-2
Cn1c(SCC(=O)Nc2ccc(Cl)cn2)nnc1C1CC1	0	-10	51*	10	-30
Cc1cccc(Nc2nc3c(c(=O)n(C)c(=O)n3C)n2Cc2ccccc2)c1	1	-20	nt	20	-4
Cc1cc2ccccn2c1C(=O)c1ccccc1F	2	17	0	-17	-7
O=C(CNC(=O)c1ccc(S(=O)(=O)N2CCCC2)cc1)N/N=C/c1ccc(Cl)cc1	0	72*	-2	-72	4

Source: PubChem BioAssay
